Source: ChEMBL document CHEMBL5705901, “Exploiting selective BCL-2 family inhibitors to dissect cell survival dependencies and define improved strategies for cancer therapy” (Sci Transl Med, 2015)
Calls of active or inactive are those of the source. No cut-off for these calls is given here.

How the values were obtained:
Bcl-2-like protein 2 = target: T1, Bcl-2-like protein 2 (Homo sapiens, UniProt Q92843); experiment: Binding affinity to BCL-W (unknown origin) assessed as dissociation constant incubated for 1 hrs by TR-FRET assay
T1 sequence (Q92843 whole entry): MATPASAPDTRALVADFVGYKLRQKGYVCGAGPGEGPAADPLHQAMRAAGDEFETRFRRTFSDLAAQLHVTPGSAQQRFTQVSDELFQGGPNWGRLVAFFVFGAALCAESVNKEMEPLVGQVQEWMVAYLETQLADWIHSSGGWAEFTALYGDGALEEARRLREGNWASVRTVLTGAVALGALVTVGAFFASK

MOLT-4 [1] = experiment: Inhibition of Bcl-xl/BIM in human MOLT-4 cells at 0.1 to 1000 nM measured after 4 hrs by co-immunoprecipitation based electrochemiluminescent ELISA; type: cell-based; details: dose 0.1-1000 nM
In short: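 Molt-4 cells treated 4 h with increasing concentrations; BCL-XL–BIM and BCL-2–BIM complexes measured quantitatively; mean of triplicate experiments, error as SD.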

MOLT-4 [2] = experiment: Antiproliferative activity against Bcl-xl dependent human MOLT-4 cells assessed as reduction in cell viability by measuring effect concentration by CellTiter-Glo reagent based assay; type: functional
MEF [3] = experiment: Cytotoxicity against BAK/BAX knockout MEF cells assessed as reduction in cell viability incubated for 48 hrs by CellTiter-Glo cell vaibility assay; type: toxicity, cell-based; details: mouse
MEF [4] = experiment: Cytotoxicity against BAX knockout MEF cells assessed as reduction in cell viability incubated for 48 hrs by CellTiter-Glo cell vaibility assay; type: toxicity, cell-based; details: mouse
NCI-H889 = experiment: Antiproliferative activity against human NCI-H889 assessed as reduction in cell viability incubated for 48 hrs by CellTiter-Glo cell vaibility assay; type: functional, cell-based; details: NCI-H889, 48 h
In short: (§1)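 Tumour cell lines (SCLC panel and AML panel) exposed to increasing concentrations for 48 hours, then cell viability measured. Cell-killing EC50 taken from the concentration-response.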

NCI-H187 = experiment: Antiproliferative activity against human NCI-H187 assessed as reduction in cell viability incubated for 48 hrs by CellTiter-Glo cell vaibility assay; type: functional, cell-based; details: NCI-H187, 48 h; in short: as §1
NCI-H345 = experiment: Antiproliferative activity against human NCI-H345 assessed as reduction in cell viability incubated for 48 hrs by CellTiter-Glo cell vaibility assay; type: functional, cell-based; details: NCI-H345, 48 h; in short: as §1
NCI-H446 = experiment: Antiproliferative activity against human NCI-H446 assessed as reduction in cell viability incubated for 48 hrs by CellTiter-Glo cell vaibility assay; type: functional, cell-based; details: NCI-H446, 48 h; in short: as §1
NCI-H1048 = experiment: Antiproliferative activity against human NCI-H1048 assessed as reduction in cell viability incubated for 48 hrs by CellTiter-Glo cell vaibility assay; type: functional, cell-based; details: NCI-H1048, 48 h; in short: as §1
NCI-H69 = experiment: Antiproliferative activity against human NCI-H69 assessed as reduction in cell viability incubated for 48 hrs by CellTiter-Glo cell vaibility assay; type: functional, cell-based; details: NCI-H69, 48 h; in short: as §1
[5] = Antiproliferative activity against human NCI-H847 assessed as reduction in cell viability incubated for 48 hrs by CellTiter-Glo cell vaibility assay; type: functional, cell-based; details: NCI-H847, 48 h; in short: as §1
NCI-H1836 = experiment: Antiproliferative activity against human NCI-H1836 assessed as reduction in cell viability incubated for 48 hrs by CellTiter-Glo cell vaibility assay; type: functional, cell-based; details: NCI-H1836, 48 h; in short: as §1
GDM-1 = experiment: Antiproliferative activity against human GDM-1 assessed as reduction in cell viability incubated for 48 hrs by CellTiter-Glo cell vaibility assay; type: functional, cell-based; details: GDM-1, 48 h; in short: as §1
EOL1 = experiment: Antiproliferative activity against human EOL1 assessed as reduction in cell viability incubated for 48 hrs by CellTiter-Glo cell vaibility assay; type: functional, cell-based; details: EOL1, 48 h; in short: as §1
MOLM-13 = experiment: Antiproliferative activity against human MOLM-13 assessed as reduction in cell viability incubated for 48 hrs by CellTiter-Glo cell vaibility assay; type: functional, cell-based; details: MOLM-13, 48 h; in short: as §1
HL-60 = experiment: Antiproliferative activity against human HL-60 assessed as reduction in cell viability incubated for 48 hrs by CellTiter-Glo cell vaibility assay; type: functional, cell-based; details: HL-60, 48 h; in short: as §1
MV4-11 = experiment: Antiproliferative activity against human MV4-11 assessed as reduction in cell viability incubated for 48 hrs by CellTiter-Glo cell vaibility assay; type: functional, cell-based; details: MV4-11, 48 h; in short: as §1
ML-2 = experiment: Antiproliferative activity against human ML-2 assessed as reduction in cell viability incubated for 48 hrs by CellTiter-Glo cell vaibility assay; type: functional, cell-based; details: ML-2, 48 h; in short: as §1
SIG-M5 = experiment: Antiproliferative activity against human SIG-M5 assessed as reduction in cell viability incubated for 48 hrs by CellTiter-Glo cell vaibility assay; type: functional, cell-based; details: SIG-M5, 48 h; in short: as §1
OCI-AML2 = experiment: Antiproliferative activity against human OCI-AML2 assessed as reduction in cell viability incubated for 48 hrs by CellTiter-Glo cell vaibility assay; type: functional, cell-based; details: OCI-AML2, 48 h; in short: as §1
OCI-AML-5 = experiment: Antiproliferative activity against human OCI-AML5 assessed as reduction in cell viability incubated for 48 hrs by CellTiter-Glo cell vaibility assay; type: functional, cell-based; details: OCI-AML-5, 48 h; in short: as §1
Kasumi 1 = experiment: Antiproliferative activity against human Kasumi 1 assessed as reduction in cell viability incubated for 48 hrs by CellTiter-Glo cell vaibility assay; type: functional, cell-based; details: Kasumi 1, 48 h; in short: as §1
KG-1 = experiment: Antiproliferative activity against human KG-1 assessed as reduction in cell viability incubated for 48 hrs by CellTiter-Glo cell vaibility assay; type: functional, cell-based; details: KG-1, 48 h; in short: as §1
[6] = Antiproliferative activity against human HNT-34 assessed as reduction in cell viability incubated for 48 hrs by CellTiter-Glo cell vaibility assay; type: functional, cell-based; details: HNT-34, 48 h; in short: as §1
[7] = Antiproliferative activity against human PL-21 assessed as reduction in cell viability incubated for 48 hrs by CellTiter-Glo cell vaibility assay; type: functional, cell-based; details: PL-21, 48 h; in short: as §1
SKM-1 = experiment: Antiproliferative activity against human SKM-1 assessed as reduction in cell viability incubated for 48 hrs by CellTiter-Glo cell vaibility assay; type: functional, cell-based; details: SKM-1, 48 h; in short: as §1
[8] = Antiproliferative activity against human UKE-1 harboring JAK2 V617F mutant assessed as reduction in cell viability incubated for 48 hrs by CellTiter-Glo cell vaibility assay; type: functional, cell-based; details: UKE1, 48 h; in short: as §1
SET-2 = experiment: Antiproliferative activity against human SET2 harboring JAK2 V617F mutant assessed as reduction in cell viability incubated for 48 hrs by CellTiter-Glo cell vaibility assay; type: functional, cell-based; details: SET-2, 48 h; in short: as §1
HEL = experiment: Antiproliferative activity against human HEL harboring JAK2 V617F mutant assessed as reduction in cell viability incubated for 48 hrs by CellTiter-Glo cell vaibility assay; type: functional, cell-based; in short: as §1
[9] = Antiproliferative activity against human OCI-M2 assessed as reduction in cell viability incubated for 48 hrs by CellTiter-Glo cell vaibility assay; type: functional, cell-based; details: OCI-M2, 48 h; in short: as §1
[10] = Antiproliferative activity against human OCI-M1 assessed as reduction in cell viability incubated for 48 hrs by CellTiter-Glo cell vaibility assay; type: functional, cell-based; details: OCI-M1, 48 h; in short: as §1
[11] = Antiproliferative activity against human ME-1 assessed as reduction in cell viability incubated for 48 hrs by CellTiter-Glo cell vaibility assay; type: functional, cell-based; details: ME-1, 48 h; in short: as §1

SMILES	Ki (Bcl-2-like protein 2) [nM]	inhibition (MOLT-4 [1])	EC50 (MOLT-4 [2]) [nM]	Activity (MEF [3])	Activity (MEF [4])	EC50 (NCI-H889) [nM]	EC50 (NCI-H187) [nM]	EC50 (NCI-H345) [nM]	EC50 (NCI-H446) [nM]	EC50 (NCI-H1048) [nM]	EC50 (NCI-H69) [nM]	EC50 [5] [nM]	EC50 (NCI-H1836) [nM]	EC50 (GDM-1) [nM]	EC50 (EOL1) [nM]	EC50 (MOLM-13) [nM]	EC50 (HL-60) [nM]	EC50 (MV4-11) [nM]	EC50 (ML-2) [nM]	EC50 (SIG-M5) [nM]	other results
Cc1c(-c2ccc(N3CCc4cccc(C(=O)Nc5nc6ccccc6s5)c4C3)nc2C(=O)O)cnn1CC12CC3CC(CC(C3)C1)C2	4	Active	6	Non-Toxic	Non-Toxic	–	–	–	–	–	–	–	–	–	–	–	–	–	–	–	–
CN(C)CC#Cc1ccc(OCCCc2sc(N3CCc4cccc(C(=O)Nc5nc6ccccc6s5)c4C3)nc2C(=O)O)c(F)c1 [A-1155463]	8	Active	70	Non-Toxic	Non-Toxic	6310	180	> 10000	200	> 10000	3200	3	15	1170	2250	> 5000	> 5000	> 5000	> 5000	> 5000	EC50 (OCI-AML2): > 5000 nM; EC50 (OCI-AML-5): > 5000 nM; EC50 (Kasumi 1): 11 nM; EC50 (KG-1): > 5000 nM; EC50 [6]: 680 nM; EC50 [7]: > 5000 nM; EC50 (SKM-1): > 5000 nM; EC50 [8]: 490 nM; EC50 (SET-2): 80 nM; EC50 (HEL): 120 nM; EC50 [9]: 100 nM; EC50 [10]: 230 nM; EC50 [11]: > 5000 nM
CC1(C)CCC(c2ccc(Cl)cc2)=C(CN2CCN(c3ccc(C(=O)NS(=O)(=O)c4ccc(N[C@H](CCN5CCOCC5)CSc5ccccc5)c(S(=O)(=O)C(F)(F)F)c4)cc3)CC2)C1 [NAVITOCLAX]	21	–	–	–	–	53	37	300	850	900	180	140	260	11	11	30	40	40	50	11	EC50 (OCI-AML2): 11 nM; EC50 (OCI-AML-5): 180 nM; EC50 (Kasumi 1): 30 nM; EC50 (KG-1): 110 nM; EC50 [6]: 30 nM; EC50 [7]: 190 nM; EC50 (SKM-1): 240 nM; EC50 [8]: 50 nM; EC50 (SET-2): 60 nM; EC50 (HEL): 70 nM; EC50 [9]: 160 nM; EC50 [10]: 410 nM; EC50 [11]: > 5000 nM
